This is a sample that favours compounds with a hit; in the whole collection about 3.3% have one here.
rCAG binder: r(CAG) repeat RNA binding; TO-PRO-1 dye displacement fluorescence; inhibition, % at 3 µM; 1.3% of 370,000 active;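 active means inhibition above the plate cutoff, the mean of all test compounds on that plate plus 3 SD, cut at about 35% in these data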;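 further: higher means more dye released from RNA so lower well fluorescence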
PRMT1 inh: inhibitors of human PRMT1 | Q99873 | recombinant PRMT1, activity-based probe fluorescence polarization | inhibition, % at 2.79 µM | 1.3% of 370,000 active | AID 652257;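 active means inhibition above about 21% made by adding two undisclosed values, limit read from the data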
SIAE inh: inhibitors of human sialic acid acetylesterase SIAE | Q9HAT2 | SIAE FP-Rh probe binding, fluorescence polarization | inhibition, % at 9.66 µM | 0.69% of 370,000 active;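 active means inhibition above a cutoff: mean of compounds within the control limits plus 3 SD of those, cut at about 17% in these data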
mABHD4 FP: inhibits mouse alpha/beta hydrolase domain 4; purified mABHD4, FP-Rh probe fluorescence polarization; inhibition, % at 8.92 µM; 0.54% of 370,000 active; Q8VD66;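 active means inhibition exceeding the mean over every tested compound plus 3 SD, cut at about 30% in these data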
Target sequence (Q8VD66 whole entry, looked up, the tested form may be a part): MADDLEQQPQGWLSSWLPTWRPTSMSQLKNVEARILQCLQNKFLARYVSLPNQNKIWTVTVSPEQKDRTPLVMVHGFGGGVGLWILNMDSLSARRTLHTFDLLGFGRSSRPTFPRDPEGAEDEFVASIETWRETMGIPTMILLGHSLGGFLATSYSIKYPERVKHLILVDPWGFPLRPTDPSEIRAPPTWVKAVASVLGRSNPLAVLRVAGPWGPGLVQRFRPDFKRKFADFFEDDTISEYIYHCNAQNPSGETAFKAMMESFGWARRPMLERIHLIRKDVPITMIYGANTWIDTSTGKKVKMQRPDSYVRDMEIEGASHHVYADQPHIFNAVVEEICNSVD
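Assay system: Wild-type mouse ABHD4 protein | Medium: HEPES pH 7.0 buffer, 150 mM NaCl, 0.01% Pluronic F-127 | Incubation: Enzyme–compound pre-incubation 45 min, then probe 60 min, both 25 °C | Technique: Fluorescence polarization with parallel and perpendicular emission, 525/598 nm | Evaluation: % inhibition of FP-Rh probe binding versus controls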
HTRA1 inh: blocks human HTRA1 serine peptidase; recombinant HTRA1, FP-rhodamine activity-based probe, fluorescence polarization; inhibition, % at 5.96 µM; 0.5% of 340,000 active; AID 504803; in the data active means inhibition above about 36%
Each line names hits and unclear results; the compound was inactive in the other large screens.

CCOc1ccccc1NC(=O)C(NCCc1ccc(OC)cc1)c1ccccc1 (stereo unspecified)	PRMT1 inh 21
Nc1c2c(nc3ccc(Br)cc13)N(c1ccccc1)CC2	PRMT1 inh 23
Fc1ccc(C2CC(c3ccco3)=Nc3ccccc3S2)cc1 (stereo unspecified)	PRMT1 inh 71.5
CC(=O)N1CC[n+]2c(-c3ccc(Cl)cc3)csc21	PRMT1 inh 78
Cc1ccc(-c2nc3ccccc3nc2NN)cc1	PRMT1 inh 22
Cc1ccc(NC2CCCN(C(=O)c3ccc(-n4ccnc4)cc3)C2)cc1C (stereo unspecified)	none
Cc1nc2ccccc2n1C(C)c1nc2ccccc2n1CC(=O)c1ccc(OC(F)(F)F)cc1 (stereo unspecified)	none (no result: HTRA1 inh)
CCOC(=O)[C@]12CCC=C1N(Cc1ccccc1)C(=O)[C@H](CC(=O)NCc1ccc(C)o1)C2	PRMT1 inh 23 (no result: HTRA1 inh)
O=C(c1cc(F)ccc1F)N1CCCC(c2nc(-c3cccs3)no2)C1 (stereo unspecified)	none (no result: HTRA1 inh)
NC(=O)Cn1c(=O)n(Cc2ccco2)c(=O)c2c3c(sc21)CCCCC3	PRMT1 inh 21.1
CCN1CCC(O)(/C=C/c2ccc(C(C)C)cc2)C(C(=O)/C=C/c2ccc(C(C)C)cc2)C1 (stereo unspecified)	PRMT1 inh 23.6, mABHD4 FP 34.0
Cc1nnsc1C(=O)NNc1c(Cl)cccc1Cl	none
O=C(NCc1ccccc1)C(c1ccc(C(F)(F)F)cc1)n1c(=O)c(-c2ccco2)nc2ccccc21 (stereo unspecified)	rCAG binder 36 (no result: HTRA1 inh)
O=S(=O)(Nc1cc(Sc2cccc3cccnc23)c(O)c2ccccc12)c1ccc(F)cc1	PRMT1 inh 73, mABHD4 FP 38 (no result: HTRA1 inh)
CC(C)N(C(N)=NC(=O)OCc1ccccc1)C(C)C	none (no result: HTRA1 inh)
Clc1ccc([C@H]2OC[C@@]3(CNCC4CC4)CS[C@H](c4ccc(Cl)cc4)N23)cc1	none (no result: HTRA1 inh)
COc1ccc(-n2c(SCC#N)nc3c(sc(=S)n3-c3ccccc3)c2=O)c(OC)c1	none
Cc1ccc(C(=O)c2coc3ccc(O)c(Cl)c23)cc1	none
COc1ccc2[nH]c(=O)c(CN(Cc3nnnn3Cc3ccco3)C3CCCCC3)cc2c1	none
CCSC(=Nc1ccccc1)C1=C(O)COC1=O	SIAE inh 19
O=C1C=C(O)c2cccc(O)c2C1=O	PRMT1 inh 24.8, mABHD4 FP 40.6
CC(=O)Oc1cc2cccc(OC(C)=O)c(=O)c2c(OC(C)=O)c1OC(C)=O	HTRA1 inh 69.8 (no result: rCAG binder, PRMT1 inh, SIAE inh, mABHD4 FP)
O=C(CSc1n[nH]c(Cc2ccccc2)n1)Nc1ccccc1Br	PRMT1 inh 24
Clc1cccc(CNc2ccn3nc(-c4ccco4)cc3n2)c1	PRMT1 inh 23 (no result: HTRA1 inh)
CC1CC(=O)c2c(cc3c(-c4c(O)cc(O)c5c(O)c6c(cc45)OC(C)CC6=O)c(O)cc(O)c3c2O)O1 (stereo unspecified)	HTRA1 inh 78.4 (no result: rCAG binder, PRMT1 inh, SIAE inh, mABHD4 FP)
O=C(C1CCCO1)N1CCN(S(=O)(=O)c2ccc(F)cc2)CC1 (stereo unspecified)	PRMT1 inh 24
CCOC(=O)CC[C@@H]1CC[C@]2(CCCN(C(=O)c3ccno3)C2)O1	none (no result: HTRA1 inh)
O=C(Nc1ccc(Cl)cc1Cl)c1cccc(N2C(=O)C=CC2=O)c1	PRMT1 inh 88.1
O=C(N[C@H](C(=O)N1CCC[C@H]1C(=O)NC1CCCC1)C1CCCCC1)C1CC1	none (no result: HTRA1 inh)
COC(=O)C1CN(Cc2cn(Cc3ccccc3)nn2)CCS(=O)(=O)N1Cc1ccc(C)cc1 (stereo unspecified)	none (no result: HTRA1 inh)
O=C(Oc1ccc(NC2=NS(=O)(=O)c3ccccc32)cc1)c1cccnc1	none
CN=C(Nc1ccc2c(c1)OCO2)SC1CC(=O)N(c2ccccc2)C1=O (stereo unspecified)	none
O=C(/C=C/c1ccccc1)NC(NC(=S)Nc1cccc(O)c1)C(Cl)(Cl)Cl (stereo unspecified)	none
CC(c1ccco1)N(C(=O)c1ccccc1NS(=O)(=O)c1ccc(Cl)c([N+](=O)[O-])c1)c1ccccn1 (stereo unspecified)	rCAG binder 69
COC(=O)C1CN(Cc2ccc(OC)cc2)CCS(=O)(=O)N1Cc1ccc(OC)cc1 (stereo unspecified)	none (no result: HTRA1 inh)
CC(C)(C)N(NS(=O)(=O)c1ccc(F)cc1)c1ccccc1	PRMT1 inh 22
N#C/C(=C(/O)CCl)c1nc2c(s1)CCc1ccccc1-2	PRMT1 inh 32.6, mABHD4 FP 32.0
COCCn1c(C)cc(/C=C2\NC(=S)N(C)C2=O)c1C	PRMT1 inh 22
O=C(/C=C/c1ccc(F)cc1)c1cc(Br)ccc1O	none
O=C1CC(c2ccc(O)cc2)Oc2cc(O)cc(O)c21 (stereo unspecified)	none
N#Cc1c(C(F)(F)F)cc(-c2ccc(Cl)cc2)[nH]c1=O	rCAG binder 37.5
Cc1ccccc1OCC(=O)NCC(=O)OCC(=O)c1ccc([N+](=O)[O-])cc1	PRMT1 inh 24
Cc1ccc(-c2ccc(CCC(=O)O)n2-c2cccc(C(=O)O)c2)cc1	none
Cc1cccc(OCC(=O)Nc2ccc(C(=O)Nc3ccccc3C(=O)O)cc2)c1C	rCAG binder 41
CC(C)(C)NCC(O)COc1cccc2c1CCC(=O)N2 (stereo unspecified)	none
CCCCNC(=O)C1(C)CCCCN1C(=O)c1cccs1 (stereo unspecified)	none (no result: HTRA1 inh)
CC1(C)CC(=O)C2=C(C1)OC(N)=C(C#N)C2c1ccccc1 (stereo unspecified)	none
CCC(=O)NCCn1c(C)cc2ccccc21	none (no result: rCAG binder, PRMT1 inh, SIAE inh, mABHD4 FP)
CSC1=NSC2=NC(=O)/C(=C/c3coc4ccc(O)cc4c3=O)C(=N)N12	PRMT1 inh 25.0
COCC(=O)N(Cc1ccccc1)c1ccccc1C(=O)Nc1cc(OC)ccc1OC	none (no result: HTRA1 inh)
Cc1ccc(-c2c(C(=O)Nc3ccccc3C)c(C)[nH]c(=S)c2C#N)o1	PRMT1 inh 34.1 (no result: HTRA1 inh)
CC(=O)O[C@@H]1CCC[C@@]2(C(=O)N(Cc3ccccc3)c3ccc(-c4c(C)noc4C)cc32)[C@H]1NC(=O)CCc1ccccc1	none (no result: HTRA1 inh)
Cc1cc(C)cc(Nc2nc(-c3ccc(S(=O)(=O)N4CCCC4)cc3)cs2)c1	SIAE inh 22.0
O=S1(=O)CCOC[C@H](Cc2ccccc2)N1Cc1ccccc1	none
CCOC(=O)C1(C(=O)OCC)COC(=O)C1CN1Cc2cc3ccccc3nc2C1 (stereo unspecified)	PRMT1 inh 22.7
CC(=O)N1CCN(C(=S)c2ccc(Cl)cc2)CC1	none
NS(=O)(=O)c1ccc(N/C=C\C(=O)c2ccc(F)cc2)cc1	none
Cc1cccc(C2C3=C(Nc4[nH]n(-c5ccccc5)c(=O)c42)c2ccccc2C3=O)c1 (stereo unspecified)	rCAG binder 68, PRMT1 inh 21, SIAE inh 20, mABHD4 FP 43
COCCN(C(=O)c1ccccc1F)c1nnc(-c2ccc(OC)cc2)s1	none
O=S(=O)(Nc1nc2ccccc2s1)c1ccc(Br)s1	rCAG binder 50.3
COC(=O)C1=CN(c2cccc(C)c2)C=C(C(=O)OC)C1c1cc(OC)c(O)c([N+](=O)[O-])c1	HTRA1 inh 52
Oc1ccc2ccccc2c1CNc1ccc2ccccc2c1	PRMT1 inh 25, mABHD4 FP 40
Cc1ccc(NC(=O)CC(=O)Nc2ccc(C)c(C)c2)cc1C	none
COc1ccc(-c2nn(-c3ccccc3)cc2/C=N/NC(=O)c2ccc(Br)o2)cc1	none

Assay outcomes deposited in PubChem by The Scripps Research Institute Molecular Screening Center.
